Measured values as given in ChEMBL document CHEMBL4020839, “Class I HDAC Inhibitors Display Different Antitumor Mechanism in Leukemia and Prostatic Cancer Cells Depending on Their p53 Status” (J Med Chem, 2018).
pIC50: −log10 of the molar value. Activity calls are given as the source filed them. No cut-off for these calls is given here.

Tests used:
[1] = test system: PC-3; test: Induction of morphological changes in human PC3 cells at 2 to 10 uM after 48 hrs by phase contrast microscopic method; assay type: functional, cell-based
In short: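 PC-3 cells treated 48 h with vehicle (DMSO), 2 μM or 10 μM and examined by phase-contrast light microscopy for morphology. Representative of n = 2.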

[2] = test system: PC-3; test: Cell cycle arrest in human PC3 cells assessed as accumulation at G2/M phase up to 2 uM after 24 hrs by propidium iodide staining based flow cytometry; assay type: functional
[3] = target: Histone deacetylase 3 (Homo sapiens) (UniProt O15379); details: 0.25 to 2 uM
[4] = target: T1, Protein deacetylase HDAC6 (Homo sapiens, UniProt Q9UBN7); test: Inhibition of HDAC6 (unknown origin) using Boc-Lys(acetyl)-AMC as substrate preincubated for 1 hr followed by substrate addition measured after 2 hrs by fluorescence assay
T1 sequence (Q9UBN7 whole entry): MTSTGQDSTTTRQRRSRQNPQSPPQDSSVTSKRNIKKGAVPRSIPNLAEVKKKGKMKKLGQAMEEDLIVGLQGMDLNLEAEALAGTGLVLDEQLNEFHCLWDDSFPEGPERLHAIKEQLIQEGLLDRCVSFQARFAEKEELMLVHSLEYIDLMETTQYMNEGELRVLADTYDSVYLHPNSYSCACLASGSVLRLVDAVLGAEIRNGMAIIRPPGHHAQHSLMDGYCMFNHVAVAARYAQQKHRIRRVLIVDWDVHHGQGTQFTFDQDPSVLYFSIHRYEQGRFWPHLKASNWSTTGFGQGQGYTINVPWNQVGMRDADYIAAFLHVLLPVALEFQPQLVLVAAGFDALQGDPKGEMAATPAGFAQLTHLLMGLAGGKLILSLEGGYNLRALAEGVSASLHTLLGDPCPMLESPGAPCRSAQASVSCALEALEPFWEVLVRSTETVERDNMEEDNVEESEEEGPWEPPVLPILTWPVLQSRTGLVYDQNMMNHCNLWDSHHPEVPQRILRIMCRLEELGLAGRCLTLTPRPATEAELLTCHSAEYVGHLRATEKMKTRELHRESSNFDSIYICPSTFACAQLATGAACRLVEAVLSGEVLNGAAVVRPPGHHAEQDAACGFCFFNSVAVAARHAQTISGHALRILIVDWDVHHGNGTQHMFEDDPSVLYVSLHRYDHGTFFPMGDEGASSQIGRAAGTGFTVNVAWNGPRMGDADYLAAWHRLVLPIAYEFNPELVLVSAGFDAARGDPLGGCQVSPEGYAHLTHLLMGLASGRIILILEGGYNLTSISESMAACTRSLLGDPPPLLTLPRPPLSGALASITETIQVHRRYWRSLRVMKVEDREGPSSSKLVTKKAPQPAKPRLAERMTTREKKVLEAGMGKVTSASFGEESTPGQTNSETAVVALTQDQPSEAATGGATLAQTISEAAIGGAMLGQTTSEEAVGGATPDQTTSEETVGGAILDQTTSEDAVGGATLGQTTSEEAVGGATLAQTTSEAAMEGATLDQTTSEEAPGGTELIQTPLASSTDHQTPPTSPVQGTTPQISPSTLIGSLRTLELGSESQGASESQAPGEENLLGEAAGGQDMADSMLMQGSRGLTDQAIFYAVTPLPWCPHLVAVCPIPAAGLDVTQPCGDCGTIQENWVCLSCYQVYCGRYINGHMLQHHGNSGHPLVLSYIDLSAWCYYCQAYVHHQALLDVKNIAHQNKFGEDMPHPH
In short: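 Recombinant HDAC incubated with serial compound dilutions at 30 °C for 1 h. Reaction run 2 h at 30 °C, stopped with developer containing trypsin and TSA. Fluorescence read after 30 min at 360/460 nm. Inhibition relative to control wells; IC50 from variable-slope fit.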

Sequence of Histone deacetylase 3 (Homo sapiens) (O15379 whole entry): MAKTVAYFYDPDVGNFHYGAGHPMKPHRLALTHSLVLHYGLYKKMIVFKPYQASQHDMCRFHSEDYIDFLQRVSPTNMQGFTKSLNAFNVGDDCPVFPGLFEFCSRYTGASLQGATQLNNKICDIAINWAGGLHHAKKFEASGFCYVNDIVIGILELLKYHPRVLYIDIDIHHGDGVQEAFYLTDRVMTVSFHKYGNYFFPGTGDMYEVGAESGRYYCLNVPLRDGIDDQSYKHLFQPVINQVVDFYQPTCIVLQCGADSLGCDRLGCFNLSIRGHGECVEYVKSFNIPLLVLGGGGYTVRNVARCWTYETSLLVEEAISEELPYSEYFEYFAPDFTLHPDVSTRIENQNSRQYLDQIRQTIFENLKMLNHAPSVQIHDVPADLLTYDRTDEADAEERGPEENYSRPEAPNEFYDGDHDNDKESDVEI

inhibition [3]: Active | pIC50 [4]: 4.00 to 4.30
Compound: CCCNNC(=O)c1ccc(NC(=O)[C@H](Cc2c[nH]c3ccccc23)NC(=O)c2ccc(OC)cc2)cc1
Activity [1]: inactive | Activity [2]: Active
